According to ChEMBL document CHEMBL3259682, “Synthesis, β-haematin inhibition, and in vitro antimalarial testing of isocryptolepine analogues: SAR study of indolo[3,2-c]quinolines with various substituents at C2, C6, and N11” (Bioorg Med Chem, 2014):

System: L6
Test: Cytotoxicity against rat L6 cells after 70 hrs by Alamar Blue assay
Type: functional, cell-based
Settings: L6, 70 h
Outline: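 Rat skeletal myoblast L6 cells, 4000 per well, in RPMI 1640 with 1% L-glutamine and 10% fetal bovine serum. Eleven 3-fold serial drug dilutions were tested. Alamar Blue was added for a final 2 h. Fluorescence was read at excitation 536 nm and emission 588 nm. IC₅₀ is the mean of two independent assays.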

Row | Compound | IC50 [nM]
1 | O=C(NCCCNc1nc2ccc(F)cc2c2[nH]c3ccccc3c12)Nc1ccccc1 | 1500
2 | CC(C)(CNC(=O)Nc1ccccc1)CNc1nc2ccc(Cl)cc2c2[nH]c3ccccc3c12 | 4000
3 | NCCCNc1nc2ccc(Cl)cc2c2[nH]c3ccccc3c12 | 1120
4 | CC(CN)CNc1nc2ccc(Cl)cc2c2[nH]c3ccccc3c12 (stereo not drawn) | 1920
5 | CN(C)CCCNc1nc2ccccc2c2[nH]c3ccccc3c12 | 606
6 | Cc1ccc2nc(NCCCNC(=O)Nc3ccccc3)c3c4ccccc4[nH]c3c2c1 | 966
7 | CC(C)(CN)CNc1nc2ccc(Cl)cc2c2[nH]c3ccccc3c12 | 1840
8 | O=C(NCCCNc1nc2ccccc2c2[nH]c3ccccc3c12)Nc1ccccc1 | 1150
9 | O=C(NCCCCCCNc1nc2ccccc2c2[nH]c3ccccc3c12)Nc1ccccc1 | 862
10 | Cn1c2ccccc2c2c(NCCCN)nc3ccccc3c21 | 279
11 | O=C(NCCCNc1nc2ccc(Br)cc2c2[nH]c3ccccc3c12)Nc1ccccc1 | 1280
12 | S=C(NCCCNc1nc2ccccc2c2[nH]c3ccccc3c12)Nc1ccccc1 | 249
13 | O=C(NCCCNc1nc2ccccc2c2[nH]c3ccccc3c12)c1cccs1 | 3500

System: Plasmodium falciparum
Test: Antimalarial activity against erythrocytic stage of chloroquine-sensitive Plasmodium falciparum NF54 after 48 hrs by [3H]-hypoxanthine incorporation assay
Type: functional, organism-based
Settings: not given
Outline: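 ³H-hypoxanthine incorporation against P. falciparum NF54. DMSO stocks at 10 mg/mL were added to cultures in hypoxanthine-free RPMI 1640 with HEPES, NaHCO₃, neomycin and Albumax, using human A⁺ red cells at 2.5% haematocrit and 0.3% parasitaemia. Eleven 3-fold serial dilutions were tested. Incubation was under 4% CO₂/3% O₂/93% N₂. ³H-hypoxanthine was added after 48 h, followed by a further 24 h. Cells were harvested onto glass-fibre filters. IC₅₀ is the mean of two independent assays.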

Row | Compound | IC50 [nM]
14 | O=C(NCCCNc1nc2ccc(F)cc2c2[nH]c3ccccc3c12)Nc1ccccc1 | 25.7
15 | CC(C)(CNC(=O)Nc1ccccc1)CNc1nc2ccc(Cl)cc2c2[nH]c3ccccc3c12 | 10.6
16 | NCCCNc1nc2ccc(Cl)cc2c2[nH]c3ccccc3c12 | 6.2
17 | CC(CN)CNc1nc2ccc(Cl)cc2c2[nH]c3ccccc3c12 (stereo not drawn) | 29.5
18 | CN(C)CCCNc1nc2ccccc2c2[nH]c3ccccc3c12 | 9.4
19 | Cc1ccc2nc(NCCCNC(=O)Nc3ccccc3)c3c4ccccc4[nH]c3c2c1 | 23.6
20 | CC(C)(CN)CNc1nc2ccc(Cl)cc2c2[nH]c3ccccc3c12 | 25.5
21 | O=C(NCCCNc1nc2ccccc2c2[nH]c3ccccc3c12)Nc1ccccc1 | 2.4
22 | O=C(NCCCCCCNc1nc2ccccc2c2[nH]c3ccccc3c12)Nc1ccccc1 | 22.1
23 | Cn1c2ccccc2c2c(NCCCN)nc3ccccc3c21 | 72.3
24 | O=C(NCCCNc1nc2ccc(Br)cc2c2[nH]c3ccccc3c12)Nc1ccccc1 | 22.5
25 | S=C(NCCCNc1nc2ccccc2c2[nH]c3ccccc3c12)Nc1ccccc1 | 23.5
26 | O=C(NCCCNc1nc2ccccc2c2[nH]c3ccccc3c12)c1cccs1 | 72.4

System: not listed separately
Test: Selectivity index, ratio of IC50 for rat L6 cells to IC50 for erythrocytic stage of chloroquine-sensitive Plasmodium falciparum NF54
Type: toxicity, cell-based
Settings: read-out: Ratio IC50
Outline: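 Selectivity index is the L6 cytotoxicity IC₅₀ divided by the NF54 antiplasmodial IC₅₀. Each IC₅₀ is the mean of two independent assays.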

Row | Compound | selectivity ratio
27 | O=C(NCCCNc1nc2ccc(F)cc2c2[nH]c3ccccc3c12)Nc1ccccc1 | 58.5
28 | CC(C)(CNC(=O)Nc1ccccc1)CNc1nc2ccc(Cl)cc2c2[nH]c3ccccc3c12 | 378
29 | NCCCNc1nc2ccc(Cl)cc2c2[nH]c3ccccc3c12 | 181
30 | CC(CN)CNc1nc2ccc(Cl)cc2c2[nH]c3ccccc3c12 (stereo not drawn) | 65
31 | CN(C)CCCNc1nc2ccccc2c2[nH]c3ccccc3c12 | 64.3
32 | Cc1ccc2nc(NCCCNC(=O)Nc3ccccc3)c3c4ccccc4[nH]c3c2c1 | 40.9
33 | CC(C)(CN)CNc1nc2ccc(Cl)cc2c2[nH]c3ccccc3c12 | 72.1
34 | O=C(NCCCNc1nc2ccccc2c2[nH]c3ccccc3c12)Nc1ccccc1 | 480
35 | O=C(NCCCCCCNc1nc2ccccc2c2[nH]c3ccccc3c12)Nc1ccccc1 | 39
36 | Cn1c2ccccc2c2c(NCCCN)nc3ccccc3c21 | 3.9
37 | O=C(NCCCNc1nc2ccc(Br)cc2c2[nH]c3ccccc3c12)Nc1ccccc1 | 56.9
38 | S=C(NCCCNc1nc2ccccc2c2[nH]c3ccccc3c12)Nc1ccccc1 | 10.6
39 | O=C(NCCCNc1nc2ccccc2c2[nH]c3ccccc3c12)c1cccs1 | 48.3

System: Plasmodium falciparum
Test: Antimalarial activity against erythrocytic stage of chloroquine/pyrimethamine-resistant Plasmodium falciparum K1 after 48 hrs by [3H]-hypoxanthine incorporation assay
Type: functional, organism-based
Settings: not given
Outline: (§1)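 Chloroquine/pyrimethamine-resistant K1 and drug-susceptible NF54 P. falciparum were grown in hypoxanthine-free RPMI 1640 with HEPES, NaHCO₃, neomycin and Albumax, in human A⁺ erythrocytes at 2.5% haematocrit and 0.3% parasitaemia. DMSO stocks were 10 mg/mL, tested in eleven 3-fold dilutions under 4% CO₂/3% O₂/93% N₂. ³H-hypoxanthine was added at 48 h, then 24 h more before filter harvest. IC₅₀ is the mean of two assays; RI = K1/NF54 IC₅₀.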

Row | Compound | IC50 [nM]
40 | O=C(NCCCNc1nc2ccc(F)cc2c2[nH]c3ccccc3c12)Nc1ccccc1 | 49.2
41 | CC(C)(CNC(=O)Nc1ccccc1)CNc1nc2ccc(Cl)cc2c2[nH]c3ccccc3c12 | 16.9
42 | NCCCNc1nc2ccc(Cl)cc2c2[nH]c3ccccc3c12 | 67.7
43 | CC(CN)CNc1nc2ccc(Cl)cc2c2[nH]c3ccccc3c12 (stereo not drawn) | 59
44 | CN(C)CCCNc1nc2ccccc2c2[nH]c3ccccc3c12 | 25.1
45 | Cc1ccc2nc(NCCCNC(=O)Nc3ccccc3)c3c4ccccc4[nH]c3c2c1 | 42.5
46 | CC(C)(CN)CNc1nc2ccc(Cl)cc2c2[nH]c3ccccc3c12 | 51
47 | O=C(NCCCNc1nc2ccccc2c2[nH]c3ccccc3c12)Nc1ccccc1 | 53.7
48 | O=C(NCCCCCCNc1nc2ccccc2c2[nH]c3ccccc3c12)Nc1ccccc1 | 24.4
49 | Cn1c2ccccc2c2c(NCCCN)nc3ccccc3c21 | 85.4
50 | O=C(NCCCNc1nc2ccc(Br)cc2c2[nH]c3ccccc3c12)Nc1ccccc1 | 36.9
51 | S=C(NCCCNc1nc2ccccc2c2[nH]c3ccccc3c12)Nc1ccccc1 | 49.3
52 | O=C(NCCCNc1nc2ccccc2c2[nH]c3ccccc3c12)c1cccs1 | 84.9

System: not listed separately
Test: Selectivity index, ratio of IC50 for rat L6 cells to IC50 for chloroquine/pyrimethamine-resistant Plasmodium falciparum K1
Type: toxicity, cell-based
Settings: read-out: Ratio IC50

Row | Compound | selectivity ratio
53 | O=C(NCCCNc1nc2ccc(F)cc2c2[nH]c3ccccc3c12)Nc1ccccc1 | 30.6
54 | CC(C)(CNC(=O)Nc1ccccc1)CNc1nc2ccc(Cl)cc2c2[nH]c3ccccc3c12 | 236
55 | NCCCNc1nc2ccc(Cl)cc2c2[nH]c3ccccc3c12 | 16.6
56 | CC(CN)CNc1nc2ccc(Cl)cc2c2[nH]c3ccccc3c12 (stereo not drawn) | 32.5
57 | CN(C)CCCNc1nc2ccccc2c2[nH]c3ccccc3c12 | 24.1
58 | Cc1ccc2nc(NCCCNC(=O)Nc3ccccc3)c3c4ccccc4[nH]c3c2c1 | 22.7
59 | CC(C)(CN)CNc1nc2ccc(Cl)cc2c2[nH]c3ccccc3c12 | 36.1
60 | O=C(NCCCNc1nc2ccccc2c2[nH]c3ccccc3c12)Nc1ccccc1 | 21.5
61 | O=C(NCCCCCCNc1nc2ccccc2c2[nH]c3ccccc3c12)Nc1ccccc1 | 35.3
62 | Cn1c2ccccc2c2c(NCCCN)nc3ccccc3c21 | 3.3
63 | O=C(NCCCNc1nc2ccc(Br)cc2c2[nH]c3ccccc3c12)Nc1ccccc1 | 34.7
64 | S=C(NCCCNc1nc2ccccc2c2[nH]c3ccccc3c12)Nc1ccccc1 | 5.1
65 | O=C(NCCCNc1nc2ccccc2c2[nH]c3ccccc3c12)c1cccs1 | 41.2

System: not listed separately
Test: Resistance index, ratio of IC50 for chloroquine/pyrimethamine-resistant Plasmodium falciparum K1 to IC50 for erythrocytic stage of chloroquine-sensitive Plasmodium falciparum NF54
Type: functional
Settings: not given
Outline: as §1

Row | Compound | Ratio IC50
66 | O=C(NCCCNc1nc2ccc(F)cc2c2[nH]c3ccccc3c12)Nc1ccccc1 | 1.9
67 | CC(C)(CNC(=O)Nc1ccccc1)CNc1nc2ccc(Cl)cc2c2[nH]c3ccccc3c12 | 1.6
68 | NCCCNc1nc2ccc(Cl)cc2c2[nH]c3ccccc3c12 | 10.9
69 | CC(CN)CNc1nc2ccc(Cl)cc2c2[nH]c3ccccc3c12 (stereo not drawn) | 2
70 | CN(C)CCCNc1nc2ccccc2c2[nH]c3ccccc3c12 | 2.66
71 | Cc1ccc2nc(NCCCNC(=O)Nc3ccccc3)c3c4ccccc4[nH]c3c2c1 | 1.8
72 | CC(C)(CN)CNc1nc2ccc(Cl)cc2c2[nH]c3ccccc3c12 | 2
73 | O=C(NCCCNc1nc2ccccc2c2[nH]c3ccccc3c12)Nc1ccccc1 | 22.4
74 | O=C(NCCCCCCNc1nc2ccccc2c2[nH]c3ccccc3c12)Nc1ccccc1 | 1.1
75 | Cn1c2ccccc2c2c(NCCCN)nc3ccccc3c21 | 1.2
76 | O=C(NCCCNc1nc2ccc(Br)cc2c2[nH]c3ccccc3c12)Nc1ccccc1 | 1.6
77 | S=C(NCCCNc1nc2ccccc2c2[nH]c3ccccc3c12)Nc1ccccc1 | 2.1
78 | O=C(NCCCNc1nc2ccccc2c2[nH]c3ccccc3c12)c1cccs1 | 1.2

Target: not listed separately
Test: Binding affinity to haematin assessed as inhibition of beta-haematin formation after 5 to 6 hrs by pyridine-ferrichrome-based method
Settings: not given
Outline: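 Detergent (NP-40) mediated β-haematin formation assay, run manually. Compounds came from 20, 2 and 0.4 mM DMSO stocks, tested at 0–1000 µM final. Haematin was 100 µM final in 0.5 M acetate buffer, pH 4.8. Incubation was 5–6 h at 37 °C. Read-out used the pyridine-ferrichrome method with UV–vis absorbance. IC₅₀ came from sigmoidal dose–response fits.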

Row | Compound | IC50 [nM]
79 | O=C(NCCCNc1nc2ccc(F)cc2c2[nH]c3ccccc3c12)Nc1ccccc1 | 22700
80 | CC(C)(CNC(=O)Nc1ccccc1)CNc1nc2ccc(Cl)cc2c2[nH]c3ccccc3c12 | 11700
81 | NCCCNc1nc2ccc(Cl)cc2c2[nH]c3ccccc3c12 | 12400
82 | CC(CN)CNc1nc2ccc(Cl)cc2c2[nH]c3ccccc3c12 (stereo not drawn) | 12700
83 | CN(C)CCCNc1nc2ccccc2c2[nH]c3ccccc3c12 | 83600
84 | Cc1ccc2nc(NCCCNC(=O)Nc3ccccc3)c3c4ccccc4[nH]c3c2c1 | 17200
85 | CC(C)(CN)CNc1nc2ccc(Cl)cc2c2[nH]c3ccccc3c12 | 20700
86 | O=C(NCCCNc1nc2ccccc2c2[nH]c3ccccc3c12)Nc1ccccc1 | 23900
87 | O=C(NCCCCCCNc1nc2ccccc2c2[nH]c3ccccc3c12)Nc1ccccc1 | 16200
88 | Cn1c2ccccc2c2c(NCCCN)nc3ccccc3c21 | 24200
89 | O=C(NCCCNc1nc2ccc(Br)cc2c2[nH]c3ccccc3c12)Nc1ccccc1 | 13900
90 | S=C(NCCCNc1nc2ccccc2c2[nH]c3ccccc3c12)Nc1ccccc1 | 18500
91 | O=C(NCCCNc1nc2ccccc2c2[nH]c3ccccc3c12)c1cccs1 | 24100

System: Plasmodium berghei
Test: Antimalarial activity against Plasmodium berghei infected in Swiss mouse assessed as reduction in parasitemia at 50 mg/kg, ip qd administered for 4 days measured on day 4 post last dose by FACS analysis relative to control
Type: functional
Set-up: scale not given: the % may be the effect or the level left
Settings: route intraperitoneal
Outline: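 Plasmodium berghei-infected mice, standard '4 Day Test'. Parasitaemia measured by FACS. Activity is the difference between mean percent parasitaemia of control (n = 5 mice) and treated groups, expressed as a percentage of control.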

Row | Compound | Activity [%]
92 | CC(C)(CNC(=O)Nc1ccccc1)CNc1nc2ccc(Cl)cc2c2[nH]c3ccccc3c12 | 38

System: Plasmodium berghei
Test: Antimalarial activity against Plasmodium berghei infected in Swiss mouse assessed as survival at 50 mg/kg, ip qd administered for 4 days measured on day 4 post last dose
Type: functional
Settings: route intraperitoneal

Row | Compound | Survival [days]
93 | CC(C)(CNC(=O)Nc1ccccc1)CNc1nc2ccc(Cl)cc2c2[nH]c3ccccc3c12 | 4
